One experiment has as its target T1, human TLR7 (Homo sapiens, UniProt Q9NYK1).
T1 sequence (Q9NYK1 27-1049): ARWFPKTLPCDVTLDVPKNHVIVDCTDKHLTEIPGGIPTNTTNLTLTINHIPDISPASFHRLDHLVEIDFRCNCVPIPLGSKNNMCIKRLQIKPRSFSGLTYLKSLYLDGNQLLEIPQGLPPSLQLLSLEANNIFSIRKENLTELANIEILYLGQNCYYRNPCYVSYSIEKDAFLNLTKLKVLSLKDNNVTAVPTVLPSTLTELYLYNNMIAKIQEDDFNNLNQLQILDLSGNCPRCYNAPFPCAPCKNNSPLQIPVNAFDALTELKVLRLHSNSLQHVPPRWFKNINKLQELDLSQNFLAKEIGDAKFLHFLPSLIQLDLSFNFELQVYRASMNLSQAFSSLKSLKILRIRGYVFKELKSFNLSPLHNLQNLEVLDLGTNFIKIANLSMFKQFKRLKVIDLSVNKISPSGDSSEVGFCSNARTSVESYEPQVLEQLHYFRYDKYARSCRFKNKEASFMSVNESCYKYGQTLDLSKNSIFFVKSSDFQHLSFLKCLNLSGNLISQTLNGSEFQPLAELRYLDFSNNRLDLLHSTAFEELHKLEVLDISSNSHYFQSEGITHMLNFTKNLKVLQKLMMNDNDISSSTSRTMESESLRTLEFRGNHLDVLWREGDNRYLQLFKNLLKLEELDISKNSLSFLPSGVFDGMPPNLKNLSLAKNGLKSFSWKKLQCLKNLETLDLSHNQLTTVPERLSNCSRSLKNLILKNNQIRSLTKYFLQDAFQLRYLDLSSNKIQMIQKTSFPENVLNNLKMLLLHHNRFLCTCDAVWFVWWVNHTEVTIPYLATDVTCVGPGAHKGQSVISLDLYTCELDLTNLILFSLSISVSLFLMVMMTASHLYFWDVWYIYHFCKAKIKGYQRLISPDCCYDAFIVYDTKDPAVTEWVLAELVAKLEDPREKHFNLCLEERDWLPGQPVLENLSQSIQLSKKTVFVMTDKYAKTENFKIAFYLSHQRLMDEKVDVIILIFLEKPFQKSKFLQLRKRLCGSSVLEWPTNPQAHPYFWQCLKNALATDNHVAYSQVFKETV
Nature of the experiment: HEK293-hTLR7 NFκB SEAP reporter assay. It counts as cell-based. To be noted: comparator 1b. (Reporter assays use an easily measured gene product as a stand-in for the process of interest.)

A further experiment deals with human PBMCs. Briefly: TNFα induction from human PBMCs. It counts as cell-based. To be noted: hPBMCs, in the dose range evaluated. An outline of the steps:
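Donor PBMCs from healthy human whole blood were isolated on a Ficoll-Hypaque 1.077 gradient and plated at 0.5 × 10^6 cells/well in RPMI-1640 with pen/strep/glutamine and 10% heat-inactivated FBS. Test compounds (stocks 3–5 mg/mL in 2% glycerol–10% DMSO/water) were added at increasing concentrations for 24 h. Supernatant TNFα and IFNα were measured by ELISA. MEC is the lowest tested dose inducing cytokine. Values come from one of three donors.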

As for `CCCCOc1nc(N)c2[nH]c(=O)n(CCN3CCNCC3)c2n1.Cl` [Compound 7a, 6-Amino-2-butoxy-9-(4-piperazinyl)ethyl-7,9-dihydro-8H-purin-8-one Hydrochloride], at human TLR7, the “fold less active (hTLR7) than 1b” value came to 12 fold. Take `CCCCOc1nc(N)c2[nH]c(=O)n(C3CNC3)c2n1.Cl` [Compound 3a, 6-Amino-2-butoxy-9-(3-azetidinyl)-7,9-dihydro-8H-purin-8-one Hydrochloride]: the TNFα induction result with human PBMCs was “did not induce measurable TNFα”.

Source of the values: publication PMC6761749 (ACS Omega, 2019).
